A short description of the data set: Toxicity liver stage against HepG2, at 10uM. The format is cell-based. On the set-up: test concentration 10 uM, cell line HepG2-A16-CD81EGFP. The note with it: human, HepG2-A16-CD81EGFP cells; read-out: INHIBITION
In outline: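 Uninfected HepG2-A16-CD81EGFP cells, 3 × 10^3 per well, 1536-well, plated on prespotted compound at 10 μM final, parasite-free screening media added to match infected plates; puromycin 10 μM positive, DMSO 0.5% negative; run in parallel with 48 h PbLuc assay at 37 °C, 5% CO2; viability by CellTiter-Glo luminescence, normalized to controls.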
Regarding `CC(C)NC(=O)CCC(=O)N1CCC(c2noc3cc(F)ccc23)CC1`, the cytotoxicity at 10 µM came out at 2.13%.
The figure for `Cc1cc(-c2nn3c(C4CCC4)nnc3s2)on1` is -5.65%; for `O=C(Nc1cccnc1)C1CN(C(=O)c2ccc3c(c2)OCO3)C1` it is -11.7%.
The figure for `COc1ncc(NS(=O)(=O)c2cccc(C)c2)c(OC)n1` is 10.4%.
In the case of `Cc1c(Cl)cccc1S(=O)(=O)N1CCC(S(=O)(=O)c2nncn2C)CC1` it was 1.06%; in that of `CC(=O)N1CCc2nc(N3CCCC3)nc(C)c2C1`, -0.567%.
Turning to `COc1ccc(CC(=O)N2CCc3nc(C(=O)N(C)C)sc3CC2)cc1`, the cytotoxicity at 10 µM was 15.8%.
The figure for `Cc1noc(C[C@@H]2COC[C@H]3CN(C(=O)C4=CCCC4)C[C@@H]23)n1` is -0.91%; for `CCOCc1cnc2n1CCN(C(=O)Cc1cccs1)C2C` (stereo not given) it is 8.04%.
In the case of `CNC(=O)N1CCN(C(=O)C(C)C)CC2(CC(=O)N(C)C2)C1` (stereo not given) it was 7.43%; in that of `O=C(NCC1CCN(Cc2ccsc2)CC1)NC1CC1`, 6.82%.
In the case of `CN1CCC(C(=O)N2CCC(c3ccc4c(N)n[nH]c4n3)CC2)CC1` it was 2.43%.
On to `CC1(C(=O)N2CCSCC2)CNCCO1` (stereo not given), for which the cytotoxicity at 10 µM was 4.79%.
In the case of `Cc1nn(C)c(C)c1-c1cncc(C2CCN(S(C)(=O)=O)CC2)n1` it was 8.88%.
In the case of `COc1ccc(Cl)cc1CS(=O)(=O)Cc1noc(C)n1` it was 2.32%; in that of `COc1cccc(C2(C(=O)NC3CCc4nccn4C3)CCCC2)c1` (stereo not given), 2.74%.
In the case of `CC(c1ccncc1)N(C)C(=O)NCCOc1ccc(C#N)cc1` (stereo not given), the cytotoxicity at 10 µM was -15.5%.
The figure for `CC(C)(C)OC(=O)N1CCC(NC2CCS(=O)(=O)C2)CC1` (stereo not given) is -6.72%; for `O=C(c1cccc(F)c1F)N1CCn2c(nnc2C(F)(F)F)C1` it is -8.22%.
The figure for `COCCc1nc(-c2cnn3c(C)cc(C)nc23)no1` is 2.49%; for `CC(C)(O)CN1CCN(C(=O)c2cccn2Cc2cccnc2)CC1` it is -0.787%.
In the case of `CC(=O)Nc1ccc(CNc2cccc(CS(C)(=O)=O)c2)cc1` it was -6.91%; in that of `CCCC(NC(=O)c1cc(C)ccc1O)c1nnn[nH]1` (stereo not given), -3.26%; in that of `CCc1nc(NS(=O)(=O)c2cc(C)c(F)cc2Cl)no1`, 15.8%.
On to `Cc1cnn(CCNCc2ccc(OCc3ccccn3)cc2)c1`, for which the cytotoxicity at 10 µM came out at 0.686%.
The figure for `O=C(NCCCn1cccn1)C1(c2cccc(Cl)c2)CC1` is 17.9%; for `CC1(NC(=O)Cc2csc(-c3ccccc3Cl)n2)CCS(=O)(=O)C1` (stereo not given) it is -9.81%; for `Cc1cc(C(=O)NC2CC(=O)N(C(C)C)C2=O)c(C)n1C(C)C` (stereo not given) it is -9.13%.
The figure for `CCSCCC(C)N(C)C(=O)c1ccc2nncn2c1` (stereo not given) is -5.4%; for `Cn1cc(S(=O)(=O)N2CCC(OCCCc3ccccc3)C2)cn1` (stereo not given) it is 8.93%; for `O=C(NCC1(c2ccc(F)cc2)CCC1)N1CCC2(CCOCC2)C1` it is 3.73%.
In the case of `CCN(C(=O)CNC1CCc2ncnn2C1)C1=CCCCC1` (stereo not given) it was 0.701%; in that of `Cc1nc(C2(NCC(=O)NC(=O)NCc3cccs3)CCCCC2)no1`, -9.52%.
Take `CCC(=O)N1CCC2(C=C(C(=O)N3CCCC3)c3ccccc32)CC1`: the cytotoxicity at 10 µM is -92.8%.
The figure for `Cc1cc(CN2CC[C@@H]3O[C@@H](c4nnc(C)o4)C[C@H]3C2)no1` is -103%.
Turning to `O=C(C1CCOC1)N1C[C@H]2CN(Cc3cccc(F)c3)C(=O)[C@H]2C1` (stereo not given in full), the cytotoxicity at 10 µM is -106%.
The figure for `O=C(O)c1cc(-c2ccncc2)cc(S(=O)(=O)N2CCSCC2)c1` is 3.26%; for `CS(=O)(=O)N1CCCn2nc(CNc3ncccn3)cc2C1` it is 4.83%; for `CN1CC2(CCCN(Cc3nnc(-c4ccccc4)o3)CC2)OC1=O` (stereo not given) it is 0.184%.
For the compound `O=C(c1ccccc1C(F)(F)F)N1C[C@@H](CN2CCOCC2)[C@@H](CO)C1`, the cytotoxicity at 10 µM was -3.7%.
In the case of `O=C(Nc1ccc(-c2ccn[nH]2)cc1)C1CCCN(Cc2ccoc2)C1` (stereo not given) it was -0.16%; in that of `COc1ccc2c(c1)C(C(=O)NCCN1CCOC1=O)CC(=O)N2` (stereo not given), 8.68%.
Consider `Cn1cnc2cc(C(=O)N3CCC(c4ccccc4C(=O)O)C3)cnc21` (stereo not given), for which the cytotoxicity at 10 µM was -8.98%.
For the compound `CS(=O)(=O)NC1CCN(C(=O)c2coc(CN3CCOCC3)c2)CC1`, the cytotoxicity at 10 µM amounted to 3.54%.
In the case of `O=C(CCn1cccc1)N1CCc2[nH]nc(COc3ccccc3)c2C1` it was 7.54%; in that of `CN1CCC(N(C)C[C@H]2CC[C@@H](Cc3cccc(O)c3)O2)CC1`, -12.2%.
Regarding `Cc1cc2cccc(C(=O)N3CC[C@@H](N)[C@H](O)C3)c2o1`, the cytotoxicity at 10 µM was -0.193%.
In the case of `Cc1cc(C)c2nc(CN3CCC(CN)CC3)cc(O)c2c1` it was 2.55%.
The figure for `CN(C)CCN(C)C1CCN(C(C(=O)O)c2ccc(F)c(Cl)c2)CC1` (stereo not given) is 2.95%; for `CCOCc1nc(CSc2ccncc2)n(C2CCN(C)CC2)n1` it is -1.45%; for `CC(=O)CCCC(=O)N(Cc1ccsc1)CC(C)C` it is -50.3%.
With `CCc1ccccc1-c1cc(OC)nc(N)n1`, the cytotoxicity at 10 µM is -3.3%.
In the case of `Cc1ncc(CN2CCC(CNS(=O)(=O)C3CC3)C2)cn1` (stereo not given), the cytotoxicity at 10 µM was determined as 2.84%.
The figure for `CN(C)C1CCCN(Cc2cccc(Cn3cccn3)c2)CC1` (stereo not given) is -12.6%.
The figure for `Cn1cccc1-c1cc(C(=O)NCCCc2csc(N)n2)[nH]n1` is -8.9%; for `CC1(COc2ccccc2)NCCc2[nH]cnc21` (stereo not given) it is -0.254%.
The figure for `c1csc(CCC2CCCCN2Cc2noc(C3CC3)n2)c1` (stereo not given) is 0.562%.
As for `O=C(O)C(c1ccc2c(c1)OCO2)N1CCCC1` (stereo not given), the cytotoxicity at 10 µM is -3.04%.
In the case of `CCNC(=O)N1CCN(Cc2nc3ccccc3[nH]2)[C@@H]2CS(=O)(=O)C[C@@H]21`, the cytotoxicity at 10 µM was determined as 14.1%.
In the case of `CN(C)C(=O)C1CCN(Cn2nc(-c3ccc(F)cc3)oc2=O)CC1` it was -2.06%; in that of `O=C(Cc1ccccc1)NCCNCc1cccc(O)c1`, -0.206%.
The figure for `Cn1c(C2CC2)nc2c1CCN(Cc1nc(Cc3ccccc3)no1)C2` is -6.37%; for `Cc1cnn(CC(C)NCc2nc(-c3cccs3)no2)c1` (stereo not given) it is -7.64%; for `COc1cc(C(=O)NS(=O)(=O)c2cccc(C#N)c2)cc(OC)c1Br` it is -9.67%.
In the case of `Cc1cnn(CCNCc2csc(-c3ccccc3)n2)c1` it was -9.48%; in that of `CCOC(=O)CN(C)C1CCc2ccccc21` (stereo not given), 0.367%.
Turning to `Cc1cc(NC(=O)CCN2CCCCC2Cn2cccn2)no1` (stereo not given), the cytotoxicity at 10 µM was 2.14%.
In the case of `Cc1nc(C2CCCN2C(=O)CCOCc2ccccc2)no1` (stereo not given) it was -2.4%; in that of `Cc1nn(C)c(Cl)c1C1CCCN1C(=O)c1cnn(C)c1C1CC1` (stereo not given), 1.99%.
The figure for `CNC(=O)c1ccc(C(=O)N2CCCC(n3cc(C)cn3)C2)cn1` (stereo not given) is -0.884%.
For `Cc1noc(C)c1CN(C)C(=O)NC1CCN(C2CC2)CC1`, the cytotoxicity at 10 µM was -10.1%.
Turning to `Cc1cnc(CN(C)C2CCN(CC(=O)Nc3c(C)n[nH]c3C)C2)o1` (stereo not given), the cytotoxicity at 10 µM is -6.38%.
In the case of `CN(C)c1ncccc1CNS(=O)(=O)c1ccccc1F` it was -4.81%.
In the case of `CC(C)(C)c1cn2nc(N3CCC[C@@H]3CO)sc2n1` it was 3.64%.
In the case of `COCCN1C(=O)CCC12CCC(NCc1cccnc1OC)CC2` (stereo not given) it was 8.64%; in that of `CN(C)CCn1c2c(ccc1=O)CC(NCc1cccnc1)CC2` (stereo not given), 14.4%.
Regarding `CC(=O)NCC(=O)N1CCC2(CC1)NC(=O)CC2c1cccnc1` (stereo not given), the cytotoxicity at 10 µM is -72.5%.
The figure for `CNC(=O)[C@@H]1C[C@H]2CN(Cc3ccc(C)s3)C[C@H]2N1C(C)=O` is 2.76%; for `CS(=O)(=O)NCc1nnc2n1CCN(Cc1cccs1)CC2` it is -71.7%; for `Cc1ccc(C(=O)N2CCC3(CCN(C(=O)c4cccnc4)C3)CC2)o1` it is 0.101%.
For `CC(=O)N1CCC2(CC1)COCCN2Cc1ccc(F)cc1`, the cytotoxicity at 10 µM is 5.69%.
As for `O=C(c1c[nH]cn1)N1CCC(F)(F)C2(CCN(c3ccccn3)C2)C1` (stereo not given), the cytotoxicity at 10 µM was 11%.
The figure for `CC1c2ncc(CN3CCN(C)CC3)n2CCN1Cc1cccnc1` (stereo not given) is -2.12%; for `Cc1cccc(CN2Cc3[nH]nc(COc4cccnc4)c3C2)n1` it is 0.288%.
In the case of `CCS(=O)(=O)N1CCC2(CCN(Cc3cccc(OC)c3)CC2)CC1` it was 2.5%.
The figure for `Cc1cccc(N2CC3(CCN(S(=O)(=O)C4CC4)C3)C2)n1` is 3.86%; for `CC(=O)N1CCC2(CC1)CN(C(=O)c1cccnc1)c1ccc(F)cc12` it is -108%.
`O=C([C@H]1C[C@H]2OCC[C@H]2N(Cc2ccco2)C1)N1CCCO1`: the cytotoxicity at 10 µM amounted to 8.73%.
The figure for `COCCN1CCOCC12CCN(Cc1ccn(C)n1)CC2` is -3.39%; for `CN1[C@H](Cn2cncn2)C[C@@H]2CN(C3CCOCC3)CC[C@@H]21` it is 4.56%; for `CCC1=N[C@@]2(CC[C@@H]3CN(Cc4ccc(C)cc4)C[C@@H]32)C(=O)N1C` it is -95%.
In the case of `CNC(=O)[C@@H](c1ccccc1)N1CCC[C@H]1C(=O)NCc1ccccn1` it was 5.62%; in that of `COCCN1CCC2(CC1)CN(C(=O)C1CC1)c1ccc(F)cc12`, -0.213%.
The figure for `CCOCC(=O)N1Cc2nccn2CC(CN2CCCC2)C1` (stereo not given) is -76.3%; for `c1cnc(N2CCOC3(CCN(CC4CCCCC4)CC3)C2)nc1` it is 0.256%.

Values taken from ChEMBL document CHEMBL4513216, “Probing the Open Global Health Chemical Diversity Library for Multistage-Active Starting Points for Next-Generation Antimalarials” (ACS Infect Dis, 2020).
